Experimental data taken from ChEMBL document CHEMBL3259739, “Synthesis and structure-activity relationship of trisubstituted thiazoles as Cdc7 kinase inhibitors” (Eur J Med Chem, 2014).

How the values were obtained:
[1] = target: T1, CDC7/DBF4 (Cell division cycle 7-related protein kinase/Activator of S phase kinase) (Homo sapiens, UniProt O00311); assay: Inhibition of Cdc7/Dbf4 (unknown origin)-mediated phosphorylation of MCM2 by protein-A luminescent proximity homogenous assay; format: protein-complex assay
[2] = target: Cyclin-dependent kinase 2/cyclin E1 (Homo sapiens, UniProt P24941); assay: Inhibition of CDK2/Cyclin-E (unknown origin) using maltose binding protein as substrate by HTRF assay; format: protein-complex assay
[3] = target: T1, CDC7/DBF4 (Cell division cycle 7-related protein kinase/Activator of S phase kinase); assay: Inhibition of Cdc7/Dbf4 in human HCT116 cells assessed as reduction of MCM2 phosphorylation after 14 hrs; format: cell-based, HCT-116
In short: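 HCT-116 cells were exposed to inhibitor across a 22-point dose response for 14 h. They were then immunostained for phospho-serine MCM2 using an Alexa Fluor 488 secondary, with a Hoechst nuclear counterstain. The percentage of cells with phospho-MCM2 signal above a threshold was scored by high-content imaging, and IC50 values were derived from that.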

[4] = species on record: Homo sapiens; assay: Selectivity ratio of IC50 for CDK2/Cyclin-E (unknown origin) to IC50 for Cdc7/Dbf4 (unknown origin)
[5] = target: CDC7/DBF4 (Cell division cycle 7-related protein kinase/Activator of S phase kinase) (Homo sapiens) (UniProt Q9UBU7+O00311); assay: Ratio of IC50 for Cdc7/Dbf4 in human HCT116 cells to IC50 for Cdc7/Dbf4 (unknown origin); format: cell-based; conditions: HCT-116
[6] = Intrinsic clearance in human liver microsomes at 1 uM after 30 mins by reverse phase HPLC analysis in presence of NADPH; format: ADME; conditions: read-out: CLH
In short: (§1)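 Reactions were stopped with MeCN after 0 or 30 min. Samples were analysed by reverse-phase HPLC–tandem MS to give intrinsic clearance (µl/min/mg).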

[7] = Intrinsic clearance in rat liver microsomes at 1 uM after 30 mins by reverse phase HPLC analysis in presence of NADPH; format: ADME; conditions: read-out: CLH; in short: as §1

T1 sequence (Q9UBU7 whole entry): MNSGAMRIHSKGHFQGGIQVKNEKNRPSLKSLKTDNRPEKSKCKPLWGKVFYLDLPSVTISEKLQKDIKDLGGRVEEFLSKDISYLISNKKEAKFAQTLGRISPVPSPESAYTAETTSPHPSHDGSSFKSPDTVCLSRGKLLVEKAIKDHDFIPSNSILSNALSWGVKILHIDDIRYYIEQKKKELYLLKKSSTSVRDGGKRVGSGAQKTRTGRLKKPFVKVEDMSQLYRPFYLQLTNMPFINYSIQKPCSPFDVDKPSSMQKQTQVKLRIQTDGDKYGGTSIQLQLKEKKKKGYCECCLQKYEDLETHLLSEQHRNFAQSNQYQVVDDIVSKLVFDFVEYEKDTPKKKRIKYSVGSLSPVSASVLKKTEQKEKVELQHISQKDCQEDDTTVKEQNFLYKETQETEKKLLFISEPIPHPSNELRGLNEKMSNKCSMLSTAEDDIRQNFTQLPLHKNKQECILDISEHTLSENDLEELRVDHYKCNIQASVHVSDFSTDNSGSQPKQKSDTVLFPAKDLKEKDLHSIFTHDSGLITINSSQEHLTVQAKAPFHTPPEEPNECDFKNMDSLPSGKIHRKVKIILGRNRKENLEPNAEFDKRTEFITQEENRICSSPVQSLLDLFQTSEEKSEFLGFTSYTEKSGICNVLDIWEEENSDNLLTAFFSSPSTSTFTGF
T1 sequence (O00311 whole entry): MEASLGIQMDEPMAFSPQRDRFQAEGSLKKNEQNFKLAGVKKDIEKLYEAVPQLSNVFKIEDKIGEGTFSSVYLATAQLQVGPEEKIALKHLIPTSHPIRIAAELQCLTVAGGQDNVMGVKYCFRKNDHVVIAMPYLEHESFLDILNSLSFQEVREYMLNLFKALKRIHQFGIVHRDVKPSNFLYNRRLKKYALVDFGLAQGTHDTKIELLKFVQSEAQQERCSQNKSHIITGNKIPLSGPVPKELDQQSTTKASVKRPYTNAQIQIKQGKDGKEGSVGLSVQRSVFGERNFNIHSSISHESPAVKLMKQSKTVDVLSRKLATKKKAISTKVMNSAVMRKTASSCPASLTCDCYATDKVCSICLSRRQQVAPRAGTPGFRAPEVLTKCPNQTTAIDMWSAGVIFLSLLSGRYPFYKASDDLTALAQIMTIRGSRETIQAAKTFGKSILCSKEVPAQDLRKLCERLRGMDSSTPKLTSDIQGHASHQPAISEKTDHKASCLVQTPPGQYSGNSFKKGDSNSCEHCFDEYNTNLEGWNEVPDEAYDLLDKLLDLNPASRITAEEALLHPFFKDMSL
Sequence of CDC7/DBF4 (Cell division cycle 7-related protein kinase/Activator of S phase kinase) (Homo sapiens) (O00311 whole entry, looked up): as the sequence (O00311 whole entry) above
Sequence of CDC7/DBF4 (Cell division cycle 7-related protein kinase/Activator of S phase kinase) (Homo sapiens) (Q9UBU7 whole entry, looked up): as the sequence (Q9UBU7 whole entry) above

Row | SMILES | IC50 [1] [µM] | IC50 [2] [µM] | IC50 [3] [µM] | Ratio IC50 [4] | Ratio IC50 [5] | microsomal CLint at 1 µM [6] [µL/min/mg] | microsomal CLint at 1 µM [7] [µL/min/mg]
1 | CCOC(=O)c1sc(-c2ccnc(CC)c2)nc1O | 7.5 | > 125 |  |  |  |  | 
2 | CCOC(=O)c1sc(-c2ccccc2)nc1O | 46.7 | > 125 |  |  |  |  | 
3 | CCOC(=O)c1sc(C(C)(C)C)nc1O | > 125 | > 125 |  |  |  |  | 
4 | CN(C)C(=O)c1sc(-c2ccncc2)nc1O | 24.4 | > 125 |  |  |  |  | 
5 | CCOC(=O)c1sc(-c2ccnc(N)c2)nc1-c1ccccc1 | 19.9 | > 125 |  |  |  |  | 
6 | N#Cc1sc(-c2ccncc2)nc1-c1ccccc1 | 10.3 | > 125 |  |  |  |  | 
7 | CCOC(=O)c1sc(-c2ccccn2)nc1O | > 125 | > 125 |  |  |  |  | 
8 | CCOC(=O)c1sc(-c2ccncc2)nc1-c1ccccc1 | 20.5 | > 125 |  |  |  |  | 
9 | CCOC(=O)c1sc(-c2ccncc2)nc1C | 25.1 | > 125 |  |  |  |  | 
10 | CCOC(=O)c1sc(-c2cnccn2)nc1O | 26.5 | > 125 |  |  |  |  | 
11 | CCOC(=O)c1sc(-c2ccncc2)nc1NCc1ccccc1 | 38.3 | > 125 |  |  |  |  | 
12 | CCOC(=O)c1sc(-c2cccnc2)nc1O | 32 | > 125 |  |  |  |  | 
13 | O=C(O)c1sc(-c2ccncc2)nc1O | 6.13 | > 125 |  |  |  |  | 
14 | CCOC(=O)c1cnc(-c2ccncc2)s1 | 24 | > 125 |  |  |  |  | 
15 | CCOC(=O)c1sc(-c2ccncc2)nc1OC | 17.2 | > 125 |  |  |  |  | 
16 | CCOC(=O)c1sc(-c2ccncc2)nc1-c1ccc2ccccc2c1 | > 125 | > 125 |  |  |  |  | 

Row | SMILES | IC50 [1] [µM] | IC50 [2] [µM] | IC50 [3] [µM] | Ratio IC50 [4] | Ratio IC50 [5] | microsomal CLint at 1 µM [6] [µL/min/mg] | microsomal CLint at 1 µM [7] [µL/min/mg]
17 | CCOC(=O)c1sc(-c2ccncc2)nc1N | 4.2 | > 125 |  |  |  |  | 
18 | CNC(=O)c1sc(-c2ccncc2)nc1O | 8.98 | > 125 |  |  |  |  | 
19 | CCOC(=O)c1sc(-c2ccncc2)nc1-c1ccc(Cl)cc1Cl | 0.973 | > 125 |  |  |  |  | 
20 | CCOC(=O)c1sc(-c2cc(N)ncn2)nc1-c1ccccc1 | > 125 | > 125 |  |  |  |  | 
21 | c1ccc(-c2nc(-c3ccncc3)sc2-c2nnco2)cc1 | 3.87 | > 125 |  |  |  |  | 
22 | CCOC(=O)c1sc(-c2ccncc2)nc1NC | 7.35 | > 125 |  |  |  |  | 
23 | CCOC(=O)c1sc(-c2ccncc2)nc1-c1ccc(OC)cc1Cl | 0.855 | > 125 |  |  |  |  | 
24 | CCOC(=O)c1sc(-c2ccncc2)nc1-c1cccnc1 | 8.29 | > 125 |  |  |  |  | 
25 | O=C(NO)c1sc(-c2ccncc2)nc1-c1ccccc1 | 1.69 | > 125 |  |  |  |  | 
26 | CCOC(=O)c1sc(-c2ccncc2)nc1Nc1ccccc1 | > 125 | > 125 |  |  |  |  | 
27 | CCOC(=O)c1sc(-c2ccncc2)nc1-c1ccccc1O | 3.22 | > 125 |  |  |  |  | 
28 | CCOC(=O)c1sc(-c2ccncc2)nc1-c1ccc(F)cc1Cl | 1.02 | > 125 |  |  |  |  | 
29 | O=C(NCc1ccccc1)c1sc(-c2ccncc2)nc1O | 11.6 | 52.1 |  |  |  |  | 
30 | CCOC(=O)c1sc(-c2ccc(OC)cc2)nc1O | > 125 | > 125 |  |  |  |  | 
31 | CCOC(=O)c1sc(-c2ccsc2)nc1O | 29.6 | > 125 |  |  |  |  | 

Compounds with a lower IC50 [1], results first:

Row | IC50 [1] [µM] | IC50 [2] [µM] | IC50 [3] [µM] | Ratio IC50 [4] | Ratio IC50 [5] | microsomal CLint at 1 µM [6] [µL/min/mg] | microsomal CLint at 1 µM [7] [µL/min/mg] | SMILES
32 | 0.115 | > 125 | > 50 |  |  |  |  | NC(=O)c1sc(-c2ccncc2)nc1O
33 | 0.104 | 1.2 |  | 11 |  |  |  | O=C1Nc2ccccc2Nc2nc(-c3ccncc3)sc21
34 | 0.172 | > 125 |  |  |  |  |  | O=C(O)c1sc(-c2ccncc2)nc1-c1ccccc1
35 | 0.0143 | 0.7 | 11.5 |  | > 100 |  |  | NC(=O)c1sc(-c2ccncc2)nc1-c1ccc(Cl)cc1Cl
36 | 0.0955 | 5.71 | 9.93 |  | > 100 |  |  | COc1nc(-c2ccncc2)sc1C(N)=O
37 | 0.0623 | > 125 | 8.5 |  |  | 67 | 69 | NC(=O)c1sc(-c2ccnc(N)n2)nc1-c1cc(Cl)cc(Cl)c1
38 | 0.0184 | 34.9 | 2.04 |  |  | < 14 | < 14 | NC(=O)c1sc(-c2ccnc(N)n2)nc1-c1ccccc1C(F)(F)F
39 | 0.101 | 34.2 | 23.6 |  | > 100 |  |  | NC(=O)c1sc(-c2ccncc2)nc1-c1ccccc1
40 | 0.0178 | > 125 | 1.07 |  |  | < 14 | < 14 | NC(=O)c1sc(-c2ccnc(N)n2)nc1-c1ccccc1F
41 | 0.00604 | 7.03 | 1.4 |  |  | < 14 | 140 | Cc1ccc(-c2nc(-c3ccnc(N)n3)sc2C(N)=O)c(Cl)c1
42 | 0.0415 | > 125 |  |  |  |  |  | CCOC(=O)c1sc(-c2ccnc(N)n2)nc1O
43 | 0.0205 | 18.2 | 1.87 |  |  | 23 | 26 | CN(C)c1nc(-c2ccnc(N)n2)sc1C(N)=O
44 | 0.451 | > 125 |  |  |  |  |  | CCOC(=O)c1sc(-c2ccncc2)nc1-c1cccc(Cl)c1Cl
45 | 0.472 | > 125 |  |  |  |  |  | NNC(=O)c1sc(-c2ccncc2)nc1-c1ccccc1
46 | 0.452 | > 125 |  |  |  |  |  | c1ccc(-c2nc(-c3ccncc3)sc2-c2nn[nH]n2)cc1
47 | 0.0328 | 34.8 | 3.62 |  |  | < 14 | 28 | NC(=O)c1sc(-c2ccnc(N)n2)nc1-c1cc(F)ccc1F
48 | 0.529 | > 125 |  |  |  |  |  | CCOC(=O)c1sc(-c2ccncc2)nc1-c1ccccc1Cl
49 | 0.669 | > 125 |  |  |  |  |  | CCOC(=O)c1sc(-c2ccncc2)nc1N(C)C
